TAAR1 ag: human TAAR1 agonists, primary screen, Fluo-8 calcium fluorescence, CHO RD-HGA16 cells; Trace amine-associated receptor 1 (Homo sapiens), Q96RJ0; vehicle wells 0%, saturating PEA agonist 100%; activation, % at 3 µM; 360,000 tested, 0.99% active; AID 624467, 2012;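 active = activation above the mean activation of all test compounds in the run plus 3 SD, cut at about 38% in these data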
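System: CHO RD-HGA16 cells carrying human TAAR1 plus Gα16; Incubation: 17-24 h seeding, 75 min 37 °C dye, 30 min RT; Measured by: Fluo-8 fluorescence, 5 s baseline then 140 s kinetic read; Control set: DMSO and PEA EC100; Replication: single well for each compound.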
TAAR1 antag: human TAAR1 antagonists, primary screen, Fluo-8 calcium fluorescence, CHO RD-HGA16 cells. inhibition, % at 3 µM. antagonist. AID 624466, 2012. 360,000 tested, 1.5% active. Trace amine-associated receptor 1 (Homo sapiens), Q96RJ0;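 active = inhibition above a per-plate cutoff, the mean inhibition of test compounds on that plate plus 3 SD, cut at about 49% in these data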;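 also: 0% = DMSO plus EC80 beta-PEA response and 100% = DMSO alone without agonist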
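test system = CHO RD-HGA16 cells bearing hTAAR1 | replication = singlicate | controls = DMSO-only wells and EC80 β-PEA-stimulated wells | reagent = EC80 β-phenethylamine stimulus | read-out basis = percent inhibition of PEA-evoked calcium signal, max/basal emission ratio | schedule = seeding 17-24 h prior, 75-min 37 °C, 30-min RT dye loading | signal = kinetic Fluo-8 calcium fluorescence measurement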
Platelet DG rel: inhibitors of platelet dense granule secretion, primary screen, cell-based, MLPCN, human platelets | human platelet-rich plasma, SFLLRN dense granule ATP release, luminescence | AID 1663, 2009 | 300,000 tested, 0.22% active | inhibition, %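 (compounds screened at 7.5 µM in platelet-rich plasma)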;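 active = mean replicate score, as percent of positive control, at or above 50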
Rce1 inhib: yeast Rce1p protease inhibitors, primary screen, biochemical, fluorescence, cell-free homogeneous; yeast membranes, quenched prenylated peptide cleavage fluorescence; 290,000 tested, 0.27% active; CAAX prenyl protease 2 (Saccharomyces cerevisiae (strain ATCC 204508 / S288c)), Q03530; calls only;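 active = fall in fluorescence gain of 50% or more versus controls, with final raw signal at or below 3038400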;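 also: plate controls were neutral control wells for no effect and wells lacking membranes for full effect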
Target sequence (Q03530 whole entry, looked up): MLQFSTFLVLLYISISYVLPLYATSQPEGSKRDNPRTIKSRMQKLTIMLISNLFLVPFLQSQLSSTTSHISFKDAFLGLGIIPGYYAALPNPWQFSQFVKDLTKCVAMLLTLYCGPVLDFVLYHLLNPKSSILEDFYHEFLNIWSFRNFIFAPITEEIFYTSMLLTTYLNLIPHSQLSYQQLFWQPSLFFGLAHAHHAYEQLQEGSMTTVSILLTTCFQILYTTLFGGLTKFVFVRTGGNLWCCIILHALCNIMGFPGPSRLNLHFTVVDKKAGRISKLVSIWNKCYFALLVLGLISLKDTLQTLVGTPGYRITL
VLA-4 inh: inhibition in human VLA-4 binding assay, primary screen, VLA-4 allosteric modulator project, MLPCN library, flow cytometry, VLA-4 expressing cells | Integrin alpha-4 (Homo sapiens), P13612 | 330,000 tested, 0.2% active | ligand binding flow cytometry | inhibition, % (about 7 µM as worked out from the volumes in the protocol); in the data active = inhibition above about 50%
* marks the source's active call; other numbers are inactive results; i = inactive; . = no result shown; + = active, no number. Sampled rows, rich in hits. Any-hit rate of the full collection: about 2.6%.

SMILES	TAAR1 ag	TAAR1 antag	Platelet DG rel	Rce1 inhib	VLA-4 inh
COc1ccc(S(=O)(=O)N2CCOCC2)cc1OC	-1	10	-6	i	0
O=C(COC(=O)c1ccc(S(=O)(=O)N2CCCC2)cc1)NCc1ccccc1	-2	-17	0	+	10
CCCc1nnc(SCC(=O)Nc2ccc(NC(C)=O)cc2)n1-n1cccc1	5	-9	-4	i	0
COc1cc2c(cc1OC)-c1cc(Nc3ccccc3C)nc(=O)n1CC2	-3	-5	93*	i	2
Cc1cccc(CCN(C(=O)c2snc(C(N)=O)c2N)C(C(=O)NCC2CCCO2)c2ccc(F)cc2)c1 (centres undefined)	30	59*	4	i	.
CCC(c1nnnn1-c1ccc2c(c1)OCCO2)N1CCN(c2ccc(C(F)(F)F)cc2[N+](=O)[O-])CC1 (centres undefined)	1	7	.	.	.
Cc1ccc(Nc2nc(NCc3ccccc3)nc3ccsc23)c(C)c1	29	88*	.	.	.
Cc1nc(C(F)(F)F)ccc1C(=O)N1CCC1(C)C(=O)NS(=O)(=O)c1ccc2ccccc2c1 (centres undefined)	5	-26	.	.	.
CC(C)c1ccccc1OCC(O)CN1CCN(S(=O)(=O)c2ccc([N+](=O)[O-])cc2)CC1 (centres undefined)	1	44	3	i	8
O=C(C=C=Nc1ccccc1)C(=O)N=C=Cc1ccccc1	7	-15	53*	i	29
CCCc1cc(=O)oc2cc(OCC(=O)N3CCN(C(=O)C4COc5ccccc5O4)CC3)ccc12 (centres undefined)	7	49*	26	i	5
COc1ccc(NC(=O)CSc2nc(N)c(NC(=O)c3ccccc3F)c(=O)[nH]2)cc1	5	-20	1	i	21
COCCCNC(=S)NCCNc1nc2cc(C)cc(C)c2cc1C#N	-3	5	5	+	-2
CC(=O)c1ccc(Nc2nc(C(N)C3CCCCC3)cs2)cc1 (centres undefined)	4	-21	.	.	.
Cc1ccc2c(COC(=O)c3ccccc3OC(F)F)cc(=O)oc2c1	8	54*	-1	i	-2
CCCCOCCCNC(=O)C[C@@H]1C[C@@]2(C(=O)OC)CCCCC=C2N(Cc2cccc3ccccc23)C1=O	3	46	.	.	.
COc1ccccc1-c1cc(C(F)(F)F)nc(S(=O)(=O)CCCC(=O)NC(C)C)n1	-1	-5	-5	i	41
Cc1ccccc1NC(=O)CN1C(=O)N/C(=C\c2ccccc2OCc2ccc(C(=O)O)cc2)C1=O	5	-17	-5	i	20
O=C(Nc1ccc(Oc2ccc3ccccc3c2)cc1)c1ccco1	1	27	1	i	-4
CC1(C)Cc2cccc(OCC(=O)Nc3ccccc3F)c2O1	3	-10	9	i	-1
COC(=O)CCN(Cc1ccc(OC)cc1OC)S(=O)(=O)c1ccccc1Br	-1	-24	.	.	.
COc1ccc(CCNC(=O)c2cc(C3CC3)nc3c2cnn3C(C)C)cc1OC	7	9	.	.	1
COc1ccccc1/C=C/C(=O)NCC(=O)N/N=C/c1ccccc1	38*	-27	-1	i	-1
C=CC[C@@H](CC(=O)OC(C)(C)C)C(=O)OC[C@@H]1CCCN1C(=O)[C@@H](CC=C)CC(=O)N[C@@H](CO)Cc1ccccc1	2	16	.	.	8
CN(CCc1ccccc1)C(c1ccnc2ccccc12)c1nnnn1-c1ccc2c(c1)OCCO2 (centres undefined)	37	24	.	.	.
SMILES	TAAR1 ag	TAAR1 antag	Platelet DG rel	Rce1 inhib	VLA-4 inh
COc1ccc(Cc2nc(-c3ccc(NC(=O)c4cccnc4)cc3)no2)cc1	55*	40	-2	i	8
CCN(C(=O)CCN1C(=O)S/C(=C\c2ccccc2)C1=O)C1CCS(=O)(=O)C1 (centres undefined)	4	10	-2	i	1
CN(C)C(=O)c1ccc(-c2cc3onc(-c4ccccc4)c3c(=O)n2C)cc1	8	21	.	.	11
Nc1nc2c(Br)ccc(Br)c2cc1C(=O)NCc1cccc2ccccc12	2	14	.	.	.
CCc1nc(N)nc(N)c1-c1ccc(N(C)Cc2ccccc2)c([N+](=O)[O-])c1	39*	76*	.	.	.
CCCCN1CC(=O)N2[C@H]3c4ccccc4OC[C@@H]3[C@H](c3ccccc3)[C@]2(C)C1=O	6	4	.	.	8
COC(=O)c1ccccc1-c1c2ccc(=N)cc-2oc2cc(N)ccc12	+	105*	.	.	.
CCOCCc1nn2c(=O)cc(CSCC(=O)Nc3cc(C)cc(C)c3)nc2s1	1	6	-12	i	9
CCN(CC)C(=O)c1cccc(-c2csc(C(O)c3cccc(Cl)c3)n2)c1 (centres undefined)	3	57*	.	.	.
Cc1cccc(/C=N/NC(=O)c2ccc(Br)cc2)c1	1	6	-13	+	0
CCO[C@H]1OC(C(=O)NCc2ccccc2)=C[C@@H](c2ccc3c(c2)OCO3)[C@@H]1CCCO	50*	17	-1	i	13
CC(=O)Nc1ccc(S[C@@H](CCN2CC[C@H](C(C)(C)C)CCC2=O)c2ccccc2)cc1	17	49*	.	.	0
COc1c(Cl)cc(Cl)cc1C(=O)Nc1ccc(NC(=O)c2cccs2)cc1	16	69*	-4	i	4
Cc1cccc(NC(=O)c2cc(S(=O)(=O)N3CCOCC3)cn2C)c1C	1	2	10	i	28
COc1ccc(NC(=O)CN2C(=O)NC(C)(c3ccccc3)C2=O)c(OC)c1 (centres undefined)	6	21	1	i	5
Cc1ccc(-c2cc(-c3ccccc3)c(C#N)c(Br)n2)cc1	0	18	-4	+	-3
O=C(NC1CCCC1)C(c1ccccc1)N(Cc1ccc2c(c1)OCO2)C(=O)Cc1cccs1 (centres undefined)	17	51*	0	i	-18
COc1ccc(N(C)S(=O)(=O)c2cccc(C(=O)Nc3nc4ccccc4[nH]3)c2)cc1	9	55*	20	i	1
c1ccc(CNc2nc(NCc3cccs3)nc3ccsc23)cc1	52*	81*	.	.	.
COC(=O)c1ccc(Cn2c(C)c(C(=O)Nc3cccc(Oc4ccccc4)c3)sc2=O)o1	11	49*	.	.	.
Nc1nc2cc3c(cc2cc1C(=O)NCc1cccnc1)OCO3	2	13	.	.	.
Cc1ccc(C(C)C)c(OCCNCCc2ccccc2)c1	44*	25	-11	.	2
C=C(C)COc1ccc(-c2[nH]ncc2-c2ccc(OC)c(OC)c2)c(O)c1	2	50*	-6	i	-3
CCN(CC)CCCN(Cc1cc2cc3c(cc2[nH]c1=O)OCO3)C(=S)NCCCN(C)C	0	1	2	+	5
COc1ccc(N=Nc2n(C)c3ccccc3[n+]2C)cc1	.	.	98*	i	.
COC(=O)c1cccc(-c2ccc(/C=N/N3C(=O)C4C5C=CC(C6CC56)C4C3=O)o2)c1 (centres undefined)	12	23	1	i	-17
CCc1ccc(Nc2n[n+](-c3ccccc3)c(-c3c(Cl)cccc3Cl)s2)cc1	59*	92*	0	i	-1

Screening data (PubChem BioAssay)
